Published values pooled from the literature.
Compare with care: the assays were run in different laboratories.
Target: RAC-alpha serine/threonine-protein kinase (AKT1, Homo sapiens, UniProt P31749)

CN(c1nccc(-c2cnn3ncccc23)n1)C1CC1 — remaining binding (binding; 1 µM): 100%
Nc1ncc2c(n1)-c1c([nH]c3ccc(C#CC4CC4)cc13)CCCC2 — remaining binding (binding; competition with immobilised ligand; 1 µM): 95%
CC(C)(C)c1ccc(-c2nc(CBr)nn2-c2cccc(O)c2)cc1 — remaining binding (cell-free assay; competition with immobilised ligand; 10 µM): 94%
C[C@H]1CCN(c2nccc(-c3cnn4ncccc34)n2)C1 — remaining binding (binding; 1 µM): 92%
C[C@H](c1ccc(F)cc1)N(Cc1cccc(C(=O)O)c1)C(=O)c1cnc2ccccc2c1 — remaining binding (cell-free assay; competition with immobilised ligand; 1 µM): 100%
CC1CCCN1c1nccc(-c2cnn3ncccc23)n1 (stereo not shown) — remaining binding (binding; 1 µM): 100%
N#Cc1ccccc1CSc1nnc2c(n1)[nH]c1ccccc12 — remaining binding (binding; competition with immobilised ligand; 10 µM): 85%
Cc1cnc(Nc2ccc(C(=O)N3CCC(N4CCCC4)CC3)cc2)nc1-c1cc2ccccc2s1 — remaining binding (binding; competition with immobilised ligand; 1 µM): 100%
CN(CCCC(F)(F)F)c1nccc(-c2cnn3ncccc23)n1 — remaining binding (binding; 1 µM): 100%
FC(F)(F)Oc1cccc(-c2cnc3ccc(-c4ccncc4)nn23)c1 — remaining binding (cell-free assay; competition with immobilised ligand; 5 µM): 88%
CS(=O)(=O)N1CCCC(NC(=O)[C@H](CCC2CCCCC2)NC(=O)c2ccc(CNc3ncnc4c3nnn4-c3ccccc3)cc2)C1 (stereo partly shown) — remaining binding (cell-free assay; competition with immobilised ligand; 0.1 µM): 100%
c1cncc(-c2cccc(Nc3nccc(NC4CCCCC4)n3)c2)c1 — remaining binding (binding; competition with immobilised ligand; 10 µM): 71%
N#Cc1ccc(Nc2ccc3[nH]c(=O)[nH]c3c2)c(Cl)c1 — remaining binding (cell-free assay; competition with immobilised ligand; 1 µM): 67%
O=C(NCCCN1CCOCC1)c1ccc(Nc2ncc(Cl)c(-c3ccc(Cl)s3)n2)cc1 — remaining binding (binding; competition with immobilised ligand; 1 µM): 100%
N[C@@H]1CCN(c2nccc(-c3cnn4ncccc34)n2)C1 — remaining binding (binding; 1 µM): 100%
Cc1nc(N2CC[C@@H](O)C2)ncc1-c1cc(C(F)(F)F)cc2[nH]ncc12 — remaining binding (binding; competition with immobilised ligand; 1 µM): 100%
O=C(c1ccc(Nc2ncc(Cl)c(-c3cc4ccccc4s3)n2)cc1)N1CCC(N2CCCC2)CC1 — remaining binding (binding; competition with immobilised ligand; 1 µM): 100%
CN1CCN(c2cnc3c(C4CCN(C(=O)c5ccc(OC(F)(F)F)cc5N)CC4)ncnc3c2)CC1 — remaining binding (cell-free assay; competition with immobilised ligand; 1 µM): 100%
c1cnn2ncc(-c3ccnc(N4CCC45COC5)n3)c2c1 — remaining binding (binding; 1 µM): 95%
O=C(Nc1cnc(Oc2ccc(F)cc2)nc1)N1CCc2ncccc2[C@@H]1c1ccc(F)cc1 — remaining binding (cell-free assay; competition with immobilised ligand; 1 µM): 100%
C[C@@H]1CN(c2ccc3ncc(-c4ccc5[nH]nc(C6CC6)c5c4)n3n2)C[C@H](C)O1 — remaining binding (binding; competition with immobilised ligand; 0.5 µM): 100%
CC(=O)C1=C(C)N(c2cccc(C(F)(F)F)c2)C(=O)N[C@@H]1c1ccc(C#N)nc1 — remaining binding (cell-free assay; competition with immobilised ligand; 1 µM): 90.4%
O=C(Nc1c[nH]nc1C(=O)NC1CCNCC1)c1cc(F)cc(F)c1 — remaining binding (binding; competition with immobilised ligand; 1 µM): 92%
FC(F)(F)c1ccc2c(c1)nc(-c1cccnc1)n2C1CC1 — remaining binding (cell-free assay; competition with immobilised ligand; 1 µM): 100%
COc1cnc(Nc2cccc(S(N)(=O)=O)c2)nc1N1CCN(c2ccccc2)C(=O)C1 — remaining binding (binding; competition with immobilised ligand; 1 µM): 100%
